Some results are limits rather than exact numbers.

Data set [1] addresses Gamma-secretase. The data set is described as follows: Inhibition of gamma-secretase in human SHSY5Y cells expressing human recombinant APP assessed as decrease in total Abeta level after 24 hrs by DELFIA. The following applies: sh-sy5y. Format: cell-based.
The target of data set [2] is Gamma-secretase. The data set is described as follows: Inhibition of gamma-secretase in human SHSY5Y cells expressing human recombinant APP assessed as amyloid beta42 formation by ELISA. Format: cell-based. As to conditions: sh-sy5y; in the assay text read “amyloid beta40 formation” for “amyloid beta42 formation”. Summed up: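 SH-SY5Y cells overexpressing human APP Swedish variant were incubated with compound for 48 h. Secreted Aβ42 and Aβ40 were measured by immunoassay (MSD electrochemiluminescence or AlphaLISA).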
(ELISA stands for enzyme-linked immunosorbent assay.)

The subject of data set [3] is CV-1. The data set is described as follows: Inhibition of gamma-secretase expressed in african green monkey CV1 cells coexpressing Gal4 DNA-binding/transactivation domain assessed as inhibition of notch processing by luciferase reporter assay at 20 uM. The data set is classed as cell-based. In general terms: Reporter assays use an easily measured gene product as a stand-in for the process of interest.

Data set [4] has as its target T1, Gamma-secretase (Homo sapiens) (UniProt Q96BI3+Q9NZ42+Q8WW43+P49768+Q92542+P49810). Put plainly: (§1) Inhibition of gamma-secretase in human SHSY5Y cells expressing human recombinant APP assessed as increase in Abeta38 level after 24 hrs by DELFIA. Format: cell-based. The following applies: SH-SY5Y.
The target in data set [5] is Gamma-secretase. Described as §1. As to conditions: sh-sy5y. Format: cell-based.
The target in data set [6] is T1, Gamma-secretase (Homo sapiens). The data set is described as follows: Inhibition of gamma-secretase in human SHSY5Y cells expressing human recombinant APP assessed as amyloid beta40 formation at 20 uM by ELISA. The following applies: SH-SY5Y.
The target in data set [7] is Gamma-secretase. Put plainly: Inhibition of gamma-secretase in human SHSY5Y cells expressing human recombinant APP assessed as amyloid beta40 formation by ELISA. The following applies: sh-sy5y; in the assay text read “amyloid beta42 formation” for “amyloid beta40 formation”. The data set is classed as cell-based. Summed up: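 SH-SY5Y cells overexpressing human APP Swedish variant exposed to compound for 48 h; Aβ40 (and Aβ42) in the cell medium quantified by ELISA, either Meso Scale Discovery or AlphaLISA format. Compounds also cross-screened for inhibition of Notch processing.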

For data set [8], the system named is SH-SY5Y. Put plainly: Cytotoxicity against human SH-SY5Y cells after 24 hrs by WST1 assay. The data set is classed as cell-based.
A short description of data set [9]: Inhibition of gamma-secretase expressed in african green monkey CV1 cells coexpressing Gal4 DNA-binding/transactivation domain assessed as inhibition of notch processing by luciferase reporter assay. The data set is classed as cell-based. As to conditions: CV-1.
Data set [10] has as its target Gamma-secretase. The data set is described as follows: Inhibition of gamma-secretase in human SHSY5Y cells expressing human recombinant APP assessed as effect on Abeta40 level after 24 hrs by DELFIA. Format: cell-based. As to conditions: sh-sy5y.
In data set [11] the target is T1, Gamma-secretase (Homo sapiens). The data set is described as follows: (§2) Inhibition of gamma-secretase in human SHSY5Y cells expressing human recombinant APP assessed as decrease in Abeta42 level after 24 hrs by DELFIA. The data set is classed as cell-based. As to conditions: SH-SY5Y.
Data set [12] deals with Gamma-secretase. Described as §2. The data set is classed as cell-based. The following applies: sh-sy5y.
Data set [13] is described as follows: Volume of distribution at steady state in mouse at 3 mg/kg, iv and 10 mg/kg, po. The data set is classed as ADME, organism-based. As to conditions: in vivo, read-out: Vdss. Summed up:
(§3)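 Mouse PK: single iv dose of 3 mg/kg and oral dose of 10 mg/kg; data are the mean from three animals.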

Data set [14] can be described thus: Drug level in mouse brain at 5 mg/kg, po after 2 hrs. The data set is classed as ADME, organism-based. As to conditions: read-out: Drug uptake. Set-up: dose 5 mg/kg, route oral. Summed up: (§4)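 Mice dosed orally at 5 mg/kg in 1% (w/v) aqueous methylcellulose. Blood and brain sampled 2 h post-dose; brain:blood ratio derived from these levels; mean of three mice.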

A short description of data set [15]: Volume of distribution at steady state in dog at 1 mg/kg, iv and 1 mg/kg, po. The data set is classed as ADME, organism-based, Canis lupus familiaris. The following applies: in vivo, read-out: Vdss. The method, boiled down:
(§5)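 Dog PK: iv and oral doses each 1 mg/kg; data from a single animal. Oral bioavailability was measured with the sodium salt in 1% methylcellulose vehicle.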

Data set [16] is described as follows: Half life in rat at 1 mg/kg, iv and 3 mg/kg, po. The data set is classed as ADME, organism-based. The following applies: in vivo. The method, boiled down: (§6)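 Rat PK: iv 1 mg/kg paired with oral 3 mg/kg or 2 mg/kg; values are the mean from three animals. Oral bioavailability was measured with the sodium salt in 1% methylcellulose vehicle.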
The nature of data set [17]: Clearance in rat blood at 1 mg/kg, iv and 3 mg/kg, po. Format: ADME, organism-based. Summed up: as §6
The nature of data set [18]: Half life in mouse at 3 mg/kg, iv and 10 mg/kg, po. As to conditions: in vivo. Format: ADME, organism-based. Summed up: as §3
Data set [19] in a line: Oral bioavailability in dog at 1 mg/kg. The data set is classed as ADME, organism-based, Canis lupus familiaris. The following applies: in vivo. The method, boiled down:
as §5

Data set [20] in a line: Clearance in mouse blood at 3 mg/kg, iv and 10 mg/kg, po. Format: ADME, organism-based. Summed up:
as §3

A short description of data set [21]: Drug level in mouse blood at 5 mg/kg, po after 2 hrs. The data set is classed as ADME, organism-based. The following applies: read-out: Drug uptake. Set-up: dose 5 mg/kg, route oral. Summed up:
as §4

A short description of data set [22]: Half life in dog at 1 mg/kg, iv and 1 mg/kg, po. The data set is classed as ADME, organism-based, Canis lupus familiaris. As to conditions: in vivo. Summed up: as §5
Data set [23] can be described thus: Volume of distribution at steady state in rat at 1 mg/kg, iv and 3 mg/kg, po. Format: ADME, organism-based. As to conditions: in vivo, read-out: Vdss. Summed up:
as §6

Data set [24] can be described thus: Oral bioavailability in rat at 3 mg/kg. Format: ADME, organism-based. As to conditions: in vivo. The method, boiled down: as §6
Data set [25] in a line: Oral bioavailability in mouse at 10 mg/kg. The data set is classed as ADME, organism-based. As to conditions: in vivo. Summed up: as §3
Data set [26] in a line: Clearance in dog blood at 1 mg/kg, iv and 1 mg/kg, po. Format: ADME, organism-based, Canis lupus familiaris. Summed up: as §5
Data set [27] is described as follows: Oral bioavailability in rat at 2 mg/kg. Format: ADME, organism-based. As to conditions: in vivo. The method, boiled down:
as §6

The nature of data set [28]: Volume of distribution at steady state in rat at 1 mg/kg, iv and 2 mg/kg, po. The data set is classed as ADME, organism-based. The following applies: in vivo, read-out: Vdss. The method, boiled down: as §6
Data set [29] in a line: Clearance in rat blood at 1 mg/kg, iv and 2 mg/kg, po. Format: ADME, organism-based. The method, boiled down:
as §6

Data set [30] is described as follows: Half life in rat at 1 mg/kg, iv and 2 mg/kg, po. The data set is classed as ADME, organism-based. The following applies: in vivo. Summed up: as §6

With `CCC[C@@H](C(=O)O)c1cc(OCc2ccccc2)cc(-c2ccc(C(F)(F)F)cc2)c1`, the pIC50 (commonly the IC50 on a negative log10 scale, so that one unit is a factor of ten) in data set [1] was < 4; in data set [2], “<= 4.8”; in data set [10] it was < 4; in data set [12] it was 5.8. The values for the inhibition in data set [3] and in data set [6] were 20% and 32%, respectively. Moreover, the Activity entry in [4] and in data set [11] was “Dose-dependent effect” each time. Besides, the pEC50 (in general, the EC50 on a negative log10 scale, so that one unit is a factor of ten) in data set [5] is 5.9. For the same molecule, the IC50 – broadly, the point on the concentration scale where inhibition reaches its midpoint – is 3.98 µM in data set [7], > 100 µM in data set [8] and > 20 µM in [9].

Turning to `CC(C)CC[C@H](c1ccc(C(F)(F)F)nc1)N1CC[C@@H](CC(=O)[O-])C[C@H]1c1ccc(C(F)(F)F)cc1.[Na+]`, the Vd in data set [13] turned out to be 1.4 L/kg; in data set [15] it was 1.1 L/kg; in data set [23], 2.3 L/kg. Also, the concentration at 2 h was 4.2 µM in [14] and 5.6 µM in data set [21]. Further, the pIC50 turned out to be 4 in [1]; 5.2 in data set [2]; 6.5 in data set [7]; 4.4 in data set [10]; 6 in [12]. In data set [3], the inhibition (commonly the share of the control response that was lost under treatment) was found to be 24%. The Activity entry in data set [4] and in [11] was “Dose-dependent effect” each time. Moreover, in [5], the pEC50 is 6.3. Further, the half-life (in general, the time needed for the level to fall by half in the phase considered) in [16] was 6.6 h; in data set [18] it was 4.3 h; in [22], 5.2 h. Moreover, the clearance turned out to be 4 mL/min/kg in [17], 4 mL/min/kg in data set [20] and 3 mL/min/kg in data set [26]. Besides, the bioavailability (in general, the share of a dose that reaches the circulation, judged against a reference dose that is usually intravenous) in data set [19] was 72%; in [24], > 100%; in data set [25], > 100%. In addition, the values for the IC50 in data set [8] and in [9] were 100 µM and > 20 µM, respectively.

`CC(C)CC[C@H](c1ncc(C(F)(F)F)cn1)N1CC[C@@H](CC(=O)[O-])C[C@H]1c1ccc(C(F)(F)F)cc1.[Na+]`: the pIC50 in [2] was < 4.7; in [7], 6.1. Also, the inhibition in data set [6] came out at 17%. Further, the Vd was found to be 1.2 L/kg in data set [15] and 3 L/kg in [28]. The bioavailability in data set [27] was 95%; in data set [19], > 100%. The half-life in data set [22] was 3.1 h; in data set [30] it was 3 h. Further, in [9], the IC50 is 25.1 µM. The clearance in data set [29] came to 9 mL/min/kg; in [26], 5 mL/min/kg.

`O=C(O)Cc1ccc(-c2ccc(C(F)(F)F)cc2)c(-c2ccc(C(F)(F)F)cc2)c1`: the pIC50 is recorded as < 4 in [1]; < 4.7 in data set [2]; 5.7 in data set [7]; < 4 in data set [10]; 5.7 in data set [12]. Moreover, the inhibition was found to be 23% in data set [3] and 13% in [6]. Also, the Activity entry in data set [4] and in [11] was “Dose-dependent effect” throughout. Further, the pEC50 in [5] amounted to 5.1. The IC50 in data set [8] was > 100 µM; in data set [9], > 20 µM.

With `CC(C)[C@H](c1ccc(C(F)(F)F)nc1)N1CC[C@@H](CC(=O)[O-])C[C@H]1c1ccc(C(F)(F)F)cc1.[Na+]`, the pIC50 is listed as < 4 in data set [1]; < 4.7 in data set [2]; 5.4 in data set [7]; < 4 in [10]; 6 in data set [12]. Moreover, the results for the inhibition in data set [3] and in [6] were 21% and 24%, respectively. Also, the Activity entry in data set [4] and in [11] was “Dose-dependent effect” each time. Further, the pEC50 in data set [5] was 5. The IC50 is > 100 µM in data set [8] and > 20 µM in data set [9].

The values above are taken from ChEMBL document CHEMBL1159115, “Piperidine-derived gamma-secretase modulators” (Bioorg Med Chem Lett, 2010).
